ChEMBL document CHEMBL1156388, “Modulation of the multidrug-resistance phenotype by new tropane alkaloid aromatic esters from Erythroxylum pervillei” (J Nat Prod, 2001)
pIC50: −log10 of the molar value. Converted amounts (≈) assume the structure as drawn. The source made the active and inactive calls. The calls are words filed in the database; no cut-off is given here.

What was measured:
[1] = Cytotoxicity against human multidrug-resistant KBV1 cells in presence of vinblastin; format: functional; conditions: KB-V1, read-out: ED50 (the source's name)
SW626 = assay: Cytotoxicity against human SW626 cells; format: functional; conditions: read-out: ED50 (the source's name)
KB = assay: Cytotoxicity against human KB cells; format: functional; conditions: read-out: ED50 (the source's name)
[2] = Cytotoxicity against human multidrug-resistant KBV1 cells in absence of vinblastin; format: functional; conditions: KB-V1, read-out: ED50 (the source's name)
SK-OV-3 = assay: Cytotoxicity against human SKOV3 cells; format: functional, cell-based
[3] = Cytotoxicity against human multidrug-resistant SKVLB1 cells in presence of adriamycin; format: functional, cell-based
LNCaP = assay: Cytotoxicity against human LNCAP cells; format: functional; conditions: read-out: ED50 (the source's name)
Col2 = assay: Cytotoxicity against human Col2 cells; format: functional; conditions: read-out: ED50 (the source's name)
Lu1 = assay: Cytotoxicity against human Lu1 cells; format: functional; conditions: read-out: ED50 (the source's name)
[4] = Cytotoxicity against human multidrug-resistant SKVLB1 cells; format: functional, cell-based
[5] = Cytotoxicity against human BC1 cells; format: functional; conditions: read-out: ED50 (the source's name)
[6] = target: T1, ATP-dependent translocase ABCB1 (Homo sapiens, UniProt P08183); assay: Modulation of P-gp in human HCT15 cells assessed as increase in DINIB-induced cytotoxicity at 0.2 to 12.5 ug/mL; format: cell-based; conditions: hct-15
How it was run: (§1)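 Modulator dose ranges were chosen to give full dose–response curves and were combined with DINIB, an MDR-substrate cytotoxic agent, at nontoxic modulator concentrations. 5-Fluorouracil, a non-MDR agent, served as the negative-control drug. MDR1 expression and function: HCT-15 and UO-31 high, CAKI-1 moderate, LOX IMVI none (no MDR phenotype). The read-out was enhancement of DINIB growth inhibition.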

[7] = target: T1, ATP-dependent translocase ABCB1; assay: Modulation of P-gp in human UO31 cells assessed as increase in DINIB-induced cytotoxicity at 0.2 to 12.5 ug/mL; format: cell-based; conditions: uo-31; how it was run: as §1
[8] = target: T1, ATP-dependent translocase ABCB1; assay: Modulation of P-gp in human CAKI1 cells assessed as increase in DINIB-induced cytotoxicity at 0.2 to 12.5 ug/mL; format: cell-based; conditions: caki-1; how it was run: as §1
LOX IMVI [9] = assay: Increase in DINIB-induced cytotoxicity against human LOXIMVI at 0.2 to 12.5 ug/mL; format: functional, cell-based; how it was run: as §1
LOX IMVI [10] = assay: Increase in DINIB-induced cytotoxicity against human LOXIMVI at 0.8 to 12.5 ug/mL; format: functional, cell-based; how it was run: as §1
[11] = target: T1, ATP-dependent translocase ABCB1; assay: Modulation of P-gp in human HCT15 cells assessed as increase in DINIB-induced cytotoxicity at 0.2 to 3.1 ug/mL; format: cell-based; conditions: hct-15; how it was run: as §1
[12] = target: T1, ATP-dependent translocase ABCB1; assay: Modulation of P-gp in human CAKI1 cells assessed as increase in DINIB-induced cytotoxicity at 0.2 to 3.1 ug/mL; format: cell-based; conditions: caki-1; how it was run: as §1
LOX IMVI [13] = assay: Increase in DINIB-induced cytotoxicity against human LOXIMVI at 0.2 to 3.1 ug/mL; format: functional, cell-based; how it was run: as §1
[14] = target: T1, ATP-dependent translocase ABCB1; assay: Modulation of P-gp in human UO31 cells assessed as increase in DINIB-induced cytotoxicity at 0.2 to 3.1 ug/mL; format: cell-based; conditions: uo-31; how it was run: as §1
LOX IMVI [15] = assay: Increase in DINIB-induced cytotoxicity against human LOXIMVI at 3.1 to 50 ug/mL; format: functional, cell-based; how it was run: as §1
[16] = target: T1, ATP-dependent translocase ABCB1; assay: Modulation of P-gp in human HCT15 cells assessed as increase in DINIB-induced cytotoxicity at 3.1 to 50 ug/mL; format: cell-based; conditions: hct-15; how it was run: as §1
[17] = target: T1, ATP-dependent translocase ABCB1; assay: Modulation of P-gp in human CAKI1 cells assessed as increase in DINIB-induced cytotoxicity at 3.1 to 50 ug/mL; format: cell-based; conditions: caki-1; how it was run: as §1
[18] = target: T1, ATP-dependent translocase ABCB1; assay: Modulation of P-gp in human UO31 cells assessed as increase in DINIB-induced cytotoxicity at 3.1 to 50 ug/mL; format: cell-based; conditions: uo-31; how it was run: as §1
[19] = target: T1, ATP-dependent translocase ABCB1; assay: Modulation of P-gp in human CAKI1 cells assessed as increase in DINIB-induced cytotoxicity at 1.5 to 25 ug/mL; format: cell-based; conditions: caki-1
How it was run: (§2)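 NCI tumour-panel lines of differing MDR1 expression and function (HCT-15 and UO-31 high, CAKI-1 moderate, LOX IMVI none) were exposed to the MDR-substrate cytotoxin DINIB with or without modulator. 5-Fluorouracil, a non-MDR agent, served as the negative control; verapamil and cyclosporin A were reference modulators. Modulator concentrations spanned full dose–response curves. Maximum escalation of DINIB toxicity was taken at nontoxic modulator concentrations.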

[20] = target: T1, ATP-dependent translocase ABCB1; assay: Modulation of P-gp in human HCT15 cells assessed as increase in DINIB-induced cytotoxicity at 1.5 to 25 ug/mL; format: cell-based; conditions: hct-15; how it was run: as §2
[21] = target: T1, ATP-dependent translocase ABCB1; assay: Modulation of P-gp in human UO31 cells assessed as increase in DINIB-induced cytotoxicity at 1.5 to 25 ug/mL; format: cell-based; conditions: uo-31; how it was run: as §2
LOX IMVI [22] = assay: Increase in DINIB-induced cytotoxicity against human LOXIMVI at 1.5 to 25 ug/mL; format: functional, cell-based; how it was run: as §2

T1 sequence (P08183 whole entry): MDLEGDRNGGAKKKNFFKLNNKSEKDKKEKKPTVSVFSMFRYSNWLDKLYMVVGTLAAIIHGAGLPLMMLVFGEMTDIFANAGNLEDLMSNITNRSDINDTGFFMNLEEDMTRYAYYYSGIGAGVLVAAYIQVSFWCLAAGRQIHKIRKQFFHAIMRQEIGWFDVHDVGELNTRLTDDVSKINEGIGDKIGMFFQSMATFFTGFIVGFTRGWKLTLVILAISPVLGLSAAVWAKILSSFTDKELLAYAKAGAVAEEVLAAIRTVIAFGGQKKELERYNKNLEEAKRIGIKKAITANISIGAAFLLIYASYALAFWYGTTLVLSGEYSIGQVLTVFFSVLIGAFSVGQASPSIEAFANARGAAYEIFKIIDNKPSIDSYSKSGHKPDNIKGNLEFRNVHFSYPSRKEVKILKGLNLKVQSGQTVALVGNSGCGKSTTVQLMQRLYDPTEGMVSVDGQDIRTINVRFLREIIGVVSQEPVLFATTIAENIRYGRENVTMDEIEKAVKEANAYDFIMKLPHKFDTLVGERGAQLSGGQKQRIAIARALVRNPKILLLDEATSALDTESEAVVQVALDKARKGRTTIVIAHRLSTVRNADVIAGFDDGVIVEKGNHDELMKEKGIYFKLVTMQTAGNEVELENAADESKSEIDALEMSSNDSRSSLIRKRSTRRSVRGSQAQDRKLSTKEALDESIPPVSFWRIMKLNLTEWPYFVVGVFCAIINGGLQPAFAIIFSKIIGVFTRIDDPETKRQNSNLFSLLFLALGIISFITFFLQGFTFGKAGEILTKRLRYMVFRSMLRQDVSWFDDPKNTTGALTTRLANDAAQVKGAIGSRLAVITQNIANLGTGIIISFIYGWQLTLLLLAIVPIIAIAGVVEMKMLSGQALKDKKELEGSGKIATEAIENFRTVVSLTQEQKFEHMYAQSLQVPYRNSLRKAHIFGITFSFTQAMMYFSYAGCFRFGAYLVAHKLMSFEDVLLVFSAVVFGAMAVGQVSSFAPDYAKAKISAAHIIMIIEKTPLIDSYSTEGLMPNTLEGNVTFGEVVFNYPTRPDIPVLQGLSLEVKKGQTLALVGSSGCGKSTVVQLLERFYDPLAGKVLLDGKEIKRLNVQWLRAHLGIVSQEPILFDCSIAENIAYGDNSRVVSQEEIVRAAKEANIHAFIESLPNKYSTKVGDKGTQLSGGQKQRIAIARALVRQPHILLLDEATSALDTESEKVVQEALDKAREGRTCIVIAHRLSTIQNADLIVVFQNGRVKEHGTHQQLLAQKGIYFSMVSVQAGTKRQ

Row | SMILES | EC50 [1] | EC50 (SW626) | EC50 (KB) | EC50 [2] | pIC50 (SK-OV-3) | pIC50 [3] | EC50 (LNCaP) | EC50 (Col2) | EC50 (Lu1) | pIC50 [4] | EC50 [5] | other results
1 | COc1cc(/C=C/C(=O)O[C@H]2[C@@H](O)[C@@H]3C[C@H](OC(=O)c4cc(OC)c(OC)c(OC)c4)C[C@H]2[N+]3(C)[O-])cc(OC)c1OC (stereo partly specified) | > 20 µg/mL | > 20 µg/mL | > 20 µg/mL | > 20 µg/mL | < 5.00 | < 5.00 | > 20 µg/mL | > 20 µg/mL | > 20 µg/mL | < 5.00 | > 20 µg/mL | 
2 | COc1cc(C(=O)O[C@H]2C[C@H]3CC[C@@H](C2)N3C)cc(OC)c1OC | > 20 µg/mL | > 20 µg/mL | > 20 µg/mL | > 20 µg/mL |  |  | > 20 µg/mL | > 20 µg/mL | > 20 µg/mL |  | > 20 µg/mL | 
3 | CN1C2C[C@@H](OC(=O)Cc3ccccc3)CC1[C@H](O)[C@@H]2O | > 20 µg/mL | > 20 µg/mL | > 20 µg/mL | > 20 µg/mL |  |  | > 20 µg/mL | > 20 µg/mL | > 20 µg/mL |  | > 20 µg/mL | 
4 | COc1cc(/C=C/C(=O)O[C@H]2C[C@@H]3C[C@H](OC(=O)c4cc(OC)c(OC)c(OC)c4)C[C@H]2N3C)cc(OC)c1OC [PERVILLEINE B] | 0.1 µg/mL | 3.2 µg/mL (≈ 5.6 µM) | > 20 µg/mL | 8.8 µg/mL (≈ 15.4 µM) | 5.42 | 6.92 | 1 µg/mL (≈ 1.75 µM) | 1.3 µg/mL (≈ 2.27 µM) | 3.1 µg/mL (≈ 5.42 µM) | < 5.00 | 9.4 µg/mL (≈ 16.4 µM) | Activity [6]: Active; Activity [7]: Active; Activity [8]: Active; Activity (LOX IMVI [9]): inactive
5 | COc1cc2c(cc1OC)CN(CCc1ccc(NC(=O)c3cccc4c(=O)c5cccc(OC)c5[nH]c34)cc1)CC2 |  |  |  |  | 5.09 | 7.70 |  |  |  | 4.85 |  | 
6 | COc1ccc(CCN(C)CCCC(C#N)(c2ccc(OC)c(OC)c2)C(C)C)cc1OC (stereo unspecified) |  |  |  |  |  |  |  |  |  |  |  | Activity (LOX IMVI [10]): Active
7 | COc1cc(/C=C/C(=O)O[C@H]2C[C@H]3C[C@H](OC(=O)/C=C/c4cc(OC)c(OC)c(OC)c4)[C@@H](C2)N3C)cc(OC)c1OC [PERVILLEINE C] | 0.1 µg/mL | 1.4 µg/mL (≈ 2.34 µM) | 2.2 µg/mL (≈ 3.68 µM) | 9 µg/mL (≈ 15.1 µM) | 5.55 | 7.10 | > 20 µg/mL | 4.1 µg/mL (≈ 6.86 µM) | 2.3 µg/mL (≈ 3.85 µM) | < 5.00 | 2.8 µg/mL (≈ 4.68 µM) | Activity [11]: Active; Activity [12]: Active; Activity (LOX IMVI [13]): inactive; Activity [14]: Active
8 | COc1cccc2c1C(=O)c1c(O)c3c(c(O)c1C2=O)C[C@@](O)(C(=O)CO)C[C@@H]3O[C@H]1C[C@H](N)[C@H](O)[C@H](C)O1 [DOXORUBICIN] |  |  |  |  | 8.10 |  |  |  |  | 5.66 |  | 
9 | COc1cc(/C=C/C(=O)O[C@H]2[C@@H](O)[C@@H]3C[C@H](OC(=O)c4cc(OC)c(OC)c(OC)c4)C[C@H]2N3C)cc(OC)c1OC [PERVILLEINE A] | 0.3 µg/mL | > 20 µg/mL | > 20 µg/mL | > 20 µg/mL | < 5.00 | 6.19 | > 20 µg/mL | > 20 µg/mL | > 20 µg/mL | < 5.00 | > 20 µg/mL | 
10 | COc1cc(/C=C/C(=O)O[C@H]2C[C@@H]3C[C@H](OC(=O)Cc4cccc(O)c4)C[C@H]2N3C)cc(OC)c1OC [PERVILLEINE E] | 1.9 µg/mL | 8.4 µg/mL (≈ 16.4 µM) | 14.7 µg/mL (≈ 28.7 µM) | > 20 µg/mL |  |  | > 20 µg/mL | 13.4 µg/mL (≈ 26.2 µM) | > 20 µg/mL |  | > 20 µg/mL | 
11 | COc1cc(/C=C/C(=O)O[C@@H]2C[C@@H]3[C@@H](OC(=O)/C=C/c4cc(OC)c(OC)c(OC)c4)[C@@H](O)[C@H](C2)N3C)cc(OC)c1OC [PERVILLEINE D] | 0.2 µg/mL | 6.5 µg/mL (≈ 10.6 µM) | 11 µg/mL (≈ 17.9 µM) | 9 µg/mL (≈ 14.7 µM) |  |  | 14.1 µg/mL (≈ 23 µM) | 4.9 µg/mL (≈ 7.98 µM) | 15.1 µg/mL (≈ 24.6 µM) |  | 15 µg/mL (≈ 24.4 µM) | Activity (LOX IMVI [15]): inactive; Activity [16]: Active; Activity [17]: Active; Activity [18]: Active
12 | COc1cc(/C=C/C(=O)O[C@H]2C[C@@H]3C[C@H](OC(=O)Cc4ccccc4)C[C@H]2N3C)cc(OC)c1OC [PERVILLEINE F] | 0.2 µg/mL | > 20 µg/mL | > 20 µg/mL | > 20 µg/mL |  |  | > 20 µg/mL | 4.9 µg/mL (≈ 9.89 µM) | > 20 µg/mL |  | > 20 µg/mL | Activity [19]: Active; Activity [20]: Active; Activity [21]: Active; Activity (LOX IMVI [22]): inactive
